# RGS4 block: inhibitors of human RGS4; P49798; HEK293 M3R/RGS4 inducible, Fluo-4 calcium flux; hits give high values; triggered by carbachol at its EC20; B-score at 10 µM; hit rate 0.45% among 310,000;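 active = B-score, a plate-corrected calcium signal, over three deviations above library mean, with baseline fluorescence within five deviations of library mean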;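 note: RGS4 expression induced by doxycycline in cells with stable M3 receptor; B-score is computed from the integrated fluorescence ratio over baseline after carbachol; higher B-score means a larger calcium signal and so more RGS4 inhibition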
# Target sequence (P49798 whole entry, looked up): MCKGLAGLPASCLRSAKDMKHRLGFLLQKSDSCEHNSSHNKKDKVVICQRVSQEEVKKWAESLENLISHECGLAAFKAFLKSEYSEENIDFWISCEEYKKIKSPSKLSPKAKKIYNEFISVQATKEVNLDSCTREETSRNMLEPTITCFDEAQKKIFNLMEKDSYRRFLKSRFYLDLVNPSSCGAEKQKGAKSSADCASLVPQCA
# RGS4 act: RGS4 potentiation or activation | HEK293 M3R/inducible RGS4, carbachol calcium flux Fluo4; hits give low values | B-score at 10 µM | hit rate 0.92% among 310,000;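 active = B-score of the integrated calcium signal more than 4 SD below the library mean, with starting fluorescence not abnormally high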;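 note: negative B-score means reduced calcium response which marks RGS4 activation or potentiation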
#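 System – HEK293 FlpIn-TREx cells, stable M3R, doxycycline-inducible RGS4 · Reagent – ECmax carbachol challenge · Times – compound preincubation 20 min at room temperature before agonist · Technique – Fluo4 fluorescence kinetic imaging of calcium · Measure – B score of integrated Fluo4 ratio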
# PHOSPHO1 inh: PHOSPHO1 (human) inhibition | Q8TCT1 | recombinant PHOSPHO1, absorbance phosphatase assay | hit rate 1.1% among 290,000 | AID 1565 | inhibition, % at 13.3 µM; in the data active = inhibition above about 60%
# Target sequence (Q8TCT1 whole entry, looked up): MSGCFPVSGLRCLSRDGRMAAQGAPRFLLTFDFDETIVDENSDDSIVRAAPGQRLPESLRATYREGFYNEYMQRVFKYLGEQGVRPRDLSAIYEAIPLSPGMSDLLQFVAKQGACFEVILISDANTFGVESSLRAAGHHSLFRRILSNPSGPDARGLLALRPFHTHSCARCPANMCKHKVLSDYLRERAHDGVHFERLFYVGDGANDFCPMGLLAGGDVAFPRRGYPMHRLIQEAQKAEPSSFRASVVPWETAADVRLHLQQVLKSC
# MrgX1 allo act: human MrgX1 positive allosteric modulation, primary screen. Q96LB2. MrgX1-HEK293, Fluo-4 calcium flux, FDSS; hits give high values. B-score at 10 µM. hit rate 0.63% among 310,000. AID 588675;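 active = plate-corrected calcium response at least 3 library SD above typical, normal starting fluorescence, not activating the receptor alone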;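 note: compound read alongside a low EC10 to EC30 dose of BAM8-22 agonist; peak minus trough fluorescence over baseline measured at the second addition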
# MrgX1 agonist: agonists of human MrgX1 receptor; Q96LB2; MrgX1-HEK293 cells, Fluo-4 calcium fluorescence, agonist mode; hits give high values; B-score at 10 µM; hit rate 0.44% among 310,000; AID 588627;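 active = calcium response B-score plate-corrected fluorescence ratio at least 3 library SD, with starting fluorescence B-score inside 5 SD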
#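 System – MrgX1-expressing HEK293 cells · Incubation – cells plated overnight, dye loaded 0.5 h 37 °C, 0.5 h room temperature · Technique – kinetic Fluo-4 NW fluorescence of intracellular calcium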
# MrgX1 antag: human MrgX1 receptor antagonism, primary screen; Q96LB2; MRGX1-HEK293 calcium flux, Fluo-4, BAM8-22 antagonism; hits give low values; B-score at 10 µM; hit rate 1.3% among 310,000;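 active = calcium-response B-score plate-corrected more than 3 library SD below zero, starting fluorescence within 5 deviations, no agonist response on first addition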;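 note: peak minus trough fluorescence over baseline after final BAM8-22 challenge near maximal dose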
# RGS4 block valid: RGS4 inhibitor validation; HEK293 M3R/RGS4, carbachol calcium Fluo-4 fluorescence; carbachol added at its EC20; 0 = buffer wells, 100 = carbachol control; hit rate 65% among 1,700; shares compounds with RGS4 block; calcium response, % at 10 µM;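 active = duplicate-averaged calcium response above the buffer-only control mean plus 5 SD of those controls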;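 note: integrated fluorescence ratio F max minus min over baseline F0; higher response in RGS4-induced cells means RGS4 inhibition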
# RGS4 uninduced: non-induced cell nonspecific activity of RGS4 inhibitors | shares compounds with RGS4 block | HEK293 M3R non-induced, carbachol calcium Fluo-4; submaximal (EC20) carbachol stimulus; buffer wells 0%, carbachol control wells 100% | activity (percent), % at 10 µM | hit rate 20% among 1,900; call rule not given here;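 note: RGS4 induction absent so cells express M3R without RGS4; higher means more calcium signal and flags a non-specific hit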
# M3R basal Ca ctr: signal in non-induced cells without carbachol, RGS4 inhibitor counter-screen; shares compounds with RGS4 block; HEK293 M3R/RGS4 non-induced, Fluo-4 calcium, no carbachol; normalised: buffer wells 0%, carbachol wells 100%; calcium response (agonist-mode artifact), % at 10 µM; hit rate 22% among 1,900; AID 493001;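 active = duplicate-averaged calcium rise in uninduced cells above buffer wells' mean plus 5 SD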
# An asterisk follows results filed as active; i = inactive; x = no result shown. A selection: hits, their analogues and other compounds. The true share with any hit is near 4.5%.
SMILES,RGS4 block,RGS4 act,PHOSPHO1 inh,MrgX1 allo act,MrgX1 agonist,MrgX1 antag,RGS4 block valid,RGS4 uninduced,M3R basal Ca ctr
CCc1ccc2c(Cl)c(C(=O)N/N=C/c3c[nH]c4ccccc34)sc2c1,4.8*,i,51,i,i,i,18%*,40%*,8.5%*
O=C(Nc1ccccc1N1CCCCC1)C1CCN(C(=O)c2ccc(Cl)cc2)CC1,i,i,x,i,i,i,x,x,x
CCCCn1c(N)c(N(CC(C)C)C(=O)CSc2ccccc2C)c(=O)[nH]c1=O,i,i,x,i,i,i,x,x,x
O=S(=O)(Nc1nccs1)c1ccc(NCc2cc(Br)cc(Br)c2O)cc1,7.8*,i,10,i,i,i,6.0%*,44%*,i
O=[N+]([O-])/C=C\c1ccc(N2CCOCC2)cc1,35*,i,x,i,41*,i,88%*,94%*,35%*
CCOc1ccc(NCc2nnc(SCC(=O)Nc3cc(C)on3)n2-c2ccc(OC)cc2)cc1,7*,i,21,i,i,i,i,i,i
CCOc1cccc(-c2c(C(=O)N/N=C/c3cccs3)nnn2-c2nonc2N)c1,5.6*,i,17,i,i,i,30%*,i,i
CC1=NN(Cc2ccccc2)C(=O)C1C(c1ccccc1)C(C#N)C#N (stereo not drawn),i,i,16,i,i,i,i,i,i
CCOC(=O)[C@@H]1[C@H]2COc3ccccc3[C@@H]2N2C(=O)N(c3ccc(F)cc3)C(=O)[C@@]12C,i,i,-2,i,i,i,i,38%*,i
CCO/C(=C/c1sc2ccc(OC)cc2[n+]1CCCS(=O)(=O)[O-])CC,i,i,32,i,i,i,x,x,x
O=C(NCc1ccco1)c1nc2c(nnn2Cc2cccc(Cl)c2)c(=O)[nH]1,8*,i,28,i,i,i,22%*,i,i
Cn1c(=O)c2ncn(CC(=O)Nc3nc(-c4ccc(Cl)cc4)cs3)c2n(C)c1=O,i,i,32,i,i,i,x,x,x
CC1(C)CC2CC(C)(CN2CC(O)c2ccccc2)C1 (stereo not drawn),i,i,50,i,i,i,x,x,x
O=C(NC1CC1)C1=C[C@H](c2ccc(C(F)(F)F)cc2)C[C@H](OCc2ccc(CO)cc2)O1,i,i,32,i,i,i,x,x,x
COc1ccc(NC(=O)/C(C#N)=C/c2ccc(Sc3nncn3C)c([N+](=O)[O-])c2)cc1,6.8*,i,-16,i,i,i,18%*,i,i
CC(C)Cc1nc(S(=O)(=O)c2ccc(Cl)cc2)c(N2CCOCC2)o1,i,i,24,i,i,i,x,x,x
O=C(CSCc1ccccc1)Nc1ccc2c(c1)OCO2,i,i,6,i,i,i,x,x,x
COc1ccccc1NC(=O)c1cc2ccc(O)cc2o/c1=N\O,i,i,17,i,i,i,i,i,i
COc1ccc(-c2cc(C(F)(F)F)n3nc(C(=O)NCc4ccco4)cc3n2)cc1,i,i,-11,i,i,i,x,i,i
Cc1cc(C)cc(N(C(=O)Cc2cccs2)C(C(=O)NC2CCCCC2)c2ccccn2)c1 (stereo not drawn),i,i,16,i,i,i,x,x,x
O=C1/C(=C\c2cccc(O)c2O)SC(=S)N1Cc1ccccc1,8.4*,i,3,i,i,i,18%*,i,i
CNC(=O)CNC(=O)Nc1ccc(Cl)c(Cl)c1,i,i,53,i,i,i,x,x,x

# Compound activity deposited in PubChem BioAssay by several laboratories.
